Results on eleven compounds are retold here after article PMC6774347 (European Journal of Organic Chemistry, 2019).

The structures appear in SMILES notation.

Series [1] can be described thus: Compound solubility in DMSO stock and in the biological assays. The format is physicochemical. As to conditions: for Compound crystallization in treated cells: CEM cells in complete media, 1 % v/v DMSO; for Solubility (in words): stock solutions at highest soluble concentration in DMSO.
The subject of the next series is CEM leukemia cell line. The experiment in a line: Differential nuclear staining. The format is cell-based, human. As to conditions: 48 h; for CEM cell death (in words): at the prepared / highest soluble concentrations; for Concentration inducing significant death in CEM cells: tested 100 µM to 0.5 µM. Put shortly: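 Live-cell imaging differential nuclear staining with Hoechst 33342 (all nuclei) and propidium iodide (dead cells). DMSO stocks at highest soluble concentration were serially diluted and added to cells in complete medium (final 1 % v/v DMSO), 100 µM down to 0.5 µM. Read at 48 h in quadruplicate. Controls were untreated, 1 % DMSO and 1.62 mM H2O2. CC50 (50 % membrane-integrity loss versus untreated) was linearly interpolated between the two concentrations nearest 50 %.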

The test system of another series is TK– VZV. The experiment in a line: Antiviral assay, plaque formation in HEL cells. The format is cell-based, varicella-zoster virus (VZV). As to conditions: Human alphaherpesvirus 3, HEL.
Another series relates to TK+ VZV. The experiment in a line: Antiviral assay, plaque formation in HEL cells. The format is cell-based, varicella-zoster virus (VZV). As to conditions: Human alphaherpesvirus 3, HEL.
The test system of a further series is CEM cells. Nature of the series: Annexin V-FITC / propidium iodide apoptosis assay. The format is cell-based, human. As to conditions: 24 h, annexin-FITC and PI staining.
In series [2] the test system is MDA-MB-231 (MB-231) triple-negative breast cancer cell line. The experiment in a line: Differential nuclear staining. The format is cell-based. As to conditions: Homo sapiens, MDA-MB-231, 72 h. The method in brief: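 MDA-MB-231 cells were stained with Hoechst 33342 and propidium iodide and imaged live. Serial dilutions from 100 µM (to 0.5 µM) in DMSO were added directly to cell-containing wells (final 1 % v/v DMSO). Read at 72 h in quadruplicate. Controls were untreated, 1 % DMSO and 1.62 mM H2O2. CC50 was linearly interpolated between the two concentrations flanking 50 % death relative to untreated cells.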

On to `COc1ccc2c(-n3cc(-c4cc(OC)c(OC)c(OC)c4)nn3)cc(=O)oc2c1` [Compound 19, 7‐Methoxy‐4‐(4‐(3,4,5‐trimethoxyphenyl)‐1H‐1,2,3‐triazol‐1‐yl)‐2H‐chromen‐2‐one], for which, in series [1], the “Compound crystallization in treated cells” value (“Compound crystallization” below) is “significant compound crystallization”. The “CEM cell death (in words)” value with CEM leukemia cell line was “did not induce quantifiable CEM cell death”.
For the compound `COc1cccc(-c2cn(-c3cc(=O)oc4ccc(Br)cc34)nn2)c1` [Compound 24, 6‐Bromo‐4‐(4‐(3‐methoxyphenyl)‐1H‐1,2,3‐triazol‐1‐yl)‐2H‐chromen‐2‐one], the “Concentration inducing significant death in CEM cells” value with CEM leukemia cell line is given as “approximately 10 µM”.
In the case of `COc1cc(-c2cn(-c3cc(=O)oc4ccccc34)nn2)cc(OC)c1OC` [Compound 13, 4‐(4‐(3,4,5‐Trimethoxyphenyl)‐1H‐1,2,3‐triazol‐1‐yl)‐2H‐chromen‐2‐one], the “Compound crystallization” value in series [1] was “significant compound crystallization”. Further, the “CEM cell death (in words)” value in the series with CEM leukemia cell line was “did not induce quantifiable CEM cell death”.
Consider `COc1cc(-c2cn(-c3cc(=O)oc4ccc(Br)cc34)nn2)cc(OC)c1OC` [Compound 16, 6‐Bromo‐4‐(4‐(3,4,5‐trimethoxyphenyl)‐1H‐1,2,3‐triazol‐1‐yl)‐2H‐chromen‐2‐one], for which the “Solubility (in words)” value in series [1] is reported as “relatively soluble”. In addition, the “CEM cell death (in words)” value in the series on CEM leukemia cell line was “did not induce significant CEM cell death”.
Take `COc1cc(-c2cn(-c3ccccc3)nn2)cc(OC)c1OC` [Compound 20, 1‐Phenyl‐4‐(3,4,5‐trimethoxyphenyl)‐1H‐1,2,3‐triazole]: the 50% effective concentration (EC50) worked out at 39.1 µM in the series on TK– VZV and 39.9 µM in the series on TK+ VZV. Besides, the “Solubility (in words)” value in series [1] is “the most readily soluble of the compounds”. Besides, the “Mode of cell death (apoptosis vs necrosis)” value with CEM cells is “preferentially induces cell death via apoptosis”. The same compound registered a CC50 in series [2] of 55.4 µM.
On to `COc1ccc(-c2cn(-c3cc(=O)oc4ccc(Br)cc34)nn2)cc1` [Compound 23, 6‐Bromo‐4‐(4‐(4‐methoxyphenyl)‐1H‐1,2,3‐triazol‐1‐yl)‐2H‐chromen‐2‐one], for which, in the series with CEM leukemia cell line, the “Concentration inducing significant death in CEM cells” value was “approximately 10 µM”.
In the series with TK+ VZV, `COc1cc(OC)cc(-c2cn(-c3cc(=O)oc4ccc(Br)cc34)nn2)c1` [Compound 22, 6‐Bromo‐4‐(4‐(3,5‐dimethoxyphenyl)‐1H‐1,2,3‐triazol‐1‐yl)‐2H‐chromen‐2‐one] returned an EC50 of 58.5 µM. In addition, the “Concentration inducing significant death in CEM cells” value in the series on CEM leukemia cell line is reported as “approximately 10 µM”.
Regarding `COc1cc(-c2cn(-c3cc(=O)oc4cc(C)ccc34)nn2)cc(OC)c1OC` [Compound 18, 7‐Methyl‐4‐(4‐(3,4,5‐trimethoxyphenyl)‐1H‐1,2,3‐triazol‐1‐yl)‐2H‐chromen‐2‐one], the “Compound crystallization” value in series [1] is given as “significant compound crystallization”. For the same compound, the “CEM cell death (in words)” value in the series with CEM leukemia cell line is on record as “did not induce quantifiable CEM cell death”.
The compound `COc1cc(-c2cn(-c3cc(=O)oc4c(Cl)cc(Cl)cc34)nn2)cc(OC)c1OC` [Compound 17, 6,8‐Dichloro‐4‐(4‐(3,4,5‐trimethoxyphenyl)‐1H‐1,2,3‐triazol‐1‐yl)‐2H‐chromen‐2‐one] displayed an EC50 in the series on TK+ VZV of 66.9 µM. For the same compound, in the series with CEM leukemia cell line, the “CEM cell death (in words)” value was “did not induce significant CEM cell death”.
Consider `COc1cc(-c2cn(-c3cc(=O)oc4ccc(C)cc34)nn2)cc(OC)c1OC` [Compound 14, 6‐Methyl‐4‐(4‐(3,4,5‐trimethoxyphenyl)‐1H‐1,2,3‐triazol‐1‐yl)‐2H‐chromen‐2‐one], for which, in the series on CEM leukemia cell line, the “CEM cell death (in words)” value is recorded as “did not induce significant CEM cell death”.
In the case of `COc1cc(-c2cn(-c3cc(=O)oc4ccc(Cl)cc34)nn2)cc(OC)c1OC` [Compound 15, 6‐Chloro‐4‐(4‐(3,4,5‐trimethoxyphenyl)‐1H‐1,2,3‐triazol‐1‐yl)‐2H‐chromen‐2‐one], the “Solubility (in words)” value in series [1] was “one of the least soluble compounds in the series”. Besides, in the series with CEM leukemia cell line, the “CEM cell death (in words)” value is listed as “demonstrated cytotoxicity at its highest soluble concentration”.
